Seven compounds from ChEMBL document CHEMBL4834474, “Terphenyl-Based Small-Molecule Inhibitors of Programmed Cell Death-1/Programmed Death-Ligand 1 Protein-Protein Interaction” (J Med Chem, 2021) can be followed below.

Data set [1] addresses T1, Programmed cell death protein 1/Programmed cell death 1 ligand 1 (Homo sapiens) (UniProt Q15116+Q9NZQ7). The data set can be described thus: Inhibition of PD-1/PD-L1 interaction in human PBMCs cocultured with CHO cells expressing PD-L1/TCRAct assessed as increase in IL-10 expression at 0.1 to 2.5 uM incubated for 48 hrs by TCA. Particulars: PBMC, dose 0.1-2.5 µM. It counts as cell-based. In a few lines: (§1)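 Culture supernatants taken from 48 h cocultures of PBMCs with CHO/TCRAct/PD-L1 cells (compound 0.1, 0.5, 2.5 μM). IL-2, IL-6, IL-10, IFN-γ, TNFα quantified by cytometric bead array against standard curves. Per donor, normalized to untreated PBMC plus CHO/TCRAct coculture. Mean ± SEM of four donors; one-way ANOVA, Fisher post hoc.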

Data set [2] deals with T1, Programmed cell death protein 1/Programmed cell death 1 ligand 1 (Homo sapiens). The data set can be described thus: Inhibition of PD-1/PD-L1 interaction in human PBMCs cocultured with CHO cells expressing PD-L1/TCRAct assessed as increase in INFgamma expression at 0.1 to 2.5 uM incubated for 48 hrs by TCA. The data set is classed as cell-based. The settings on record: PBMC, dose 0.1-2.5 µM. The essentials: as §1

Data set [3] has as its target Programmed cell death 1 ligand 1 (Mus musculus) (UniProt Q9EP73). The data set can be described thus: Binding affinity to mouse PD-L1 assessed as induction of protein dimerization by 1H NMR method.
The target of data set [4] is T1, Programmed cell death protein 1/Programmed cell death 1 ligand 1 (Homo sapiens). The data set can be described thus: Inhibition of PD-1/PD-L1 interaction in human PBMCs cocultured with CHO cells expressing PD-L1/TCRAct assessed as increase in CD25 expression on CD8+ T cells at 0.1 to 2.5 uM incubated for 48 hrs by flow cytometry. The data set is classed as cell-based. Particulars: PBMC, dose 0.1-2.5 µM. The essentials:
(§2)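 PBMCs isolated by density gradient from healthy donor blood (citrate dextrose anticoagulant). 3 × 10^5 cells added to preseeded CHO/TCRAct/PD-L1 cells with compound at 0.1, 0.5 or 2.5 μM, 0.1% DMSO as control. Cocultured 48 h at 37 °C, 5% CO2. Detached cells stained 20 min at RT for CD4, CD8, CD69, CD25, HLA-DR, PD-1; flow cytometry. Four donors; one-way ANOVA with Fisher post hoc.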

For data set [5] the target is unchanged. The data set can be described thus: Inhibition of PD-1/PD-L1 interaction in human PBMCs cocultured with CHO cells expressing PD-L1/TCRAct assessed as increase in CD25 expression on CD4+ T cells at 0.1 to 2.5 uM incubated for 48 hrs by flow cytometry. The data set is classed as cell-based. Particulars: PBMC, dose 0.1-2.5 µM. The essentials: as §2
(In general: Flow cytometry measures light scatter and fluorescence of single cells or particles in a stream.)

Data set [6] shares this target. The data set can be described thus: Inhibition of PD-1/PD-L1 interaction in human PBMCs cocultured with CHO cells expressing PD-L1/TCRAct assessed as increase in PD-1 receptor expression on CD8+ T cells at 0.1 to 2.5 uM incubated for 48 hrs by flow cytometry. It counts as cell-based. The settings on record: PBMC, dose 0.1-2.5 µM. In a few lines:
as §2

The target is the same in data set [7]. The data set can be described thus: Inhibition of PD-1/PD-L1 interaction in human PBMCs cocultured with in CHO cells expressing PD-L1/TCRAct assessed as increase in HLA-DR expression on CD8+ T cells at 0.1 to 2.5 uM incubated for 48 hrs by flow cytometry. It counts as cell-based. Particulars: PBMC, dose 0.1-2.5 µM. The essentials:
as §2

For data set [8] the target is unchanged. The data set can be described thus: Inhibition of PD-1/PD-L1 interaction in human PBMCs cocultured with CHO cells expressing PD-L1/TCRAct assessed as increase in IL-2 expression at 0.1 to 2.5 uM incubated for 48 hrs by TCA. Particulars: PBMC, dose 0.1-2.5 µM. It counts as cell-based. The essentials:
as §1

Data set [9] has the same target. The data set can be described thus: Inhibition of PD-1/PD-L1 interaction in human PBMCs cocultured with CHO cells expressing PD-L1/TCRAct assessed as increase in IL-6 expression at 0.1 to 2.5 uM incubated for 48 hrs by TCA. It counts as cell-based. Particulars: PBMC, dose 0.1-2.5 µM. The essentials:
as §1

For data set [10] the target is unchanged. The data set can be described thus: Inhibition of PD-1/PD-L1 interaction in human Jurkat cells cocultured with CHO cells expressing PD-Ll/TCRAct assessed as activation of effector Jurkat cells at 0.01 to 100 uM incubated for 6 hrs by luciferase reporter gene based immune checkpoint blockade cell-based assay. The settings on record: dose 0.01-100 µM. The essentials: (§3)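 CHO/TCRAct/PD-L1, CHO/TCRAct or CHO-K1 cells seeded at 10,000/well. Next day overlaid with Jurkat-ECs (20,000/well) plus compound dilutions, DMSO held at 0.1%. Incubated 6 h at 37 °C, 5% CO2; luciferase reagent added for 20 min at room temperature; luminescence read. Fold induction over DMSO-treated cells; mean ± SD, 3–5 experiments; EC50 by Hill fit.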
On the technique in general: Reporter assays use an easily measured gene product as a stand-in for the process of interest.

Data set [11] has the same target. The data set can be described thus: Inhibition of PD-1/PD-L1 interaction in human PBMCs cocultured with CHO cells expressing PD-L1/TCRAct assessed as increase in PD-1 receptor expression on CD4+ T cells at 0.1 to 2.5 uM incubated for 48 hrs by flow cytometry. It counts as cell-based. Particulars: PBMC, dose 0.1-2.5 µM. The essentials:
as §2

The test system of data set [12] is Jurkat. The data set can be described thus: Cytotoxicity against human Jurkat effector cells at 10 uM after 48 hrs. It counts as cell-based. In a few lines:
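Jurkat-ECs (PD-1, NFAT-RE luciferase) exposed to increasing compound concentrations, DMSO constant at 0.1%. After 48 h, tetrazolium redox dye added for a further 2 h at 37 °C, 5% CO2. Absorbance at 590 nm, 750 nm reference. Survival relative to DMSO controls; mean ± SD of three independent experiments; EC50 from dose–response curve.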

For data set [13], the target named is T1, Programmed cell death protein 1/Programmed cell death 1 ligand 1 (Homo sapiens). The data set can be described thus: Inhibition of PD-1/PD-L1 interaction in human PBMCs cocultured with CHO cells expressing PD-L1/TCRAct assessed as increase in HLA-DR expression on CD4+ T cells at 0.1 to 2.5 uM incubated for 48 hrs by flow cytometry. It counts as cell-based. Particulars: PBMC, dose 0.1-2.5 µM. In a few lines:
as §2

Data set [14] deals with Programmed cell death 1 ligand 1 (Homo sapiens) (UniProt Q9NZQ7). The data set can be described thus: Binding affinity to human PD-L1 assessed as induction of protein dimerization by 1H NMR method.
Sequence of Programmed cell death 1 ligand 1 (Homo sapiens) (Q9NZQ7 whole entry): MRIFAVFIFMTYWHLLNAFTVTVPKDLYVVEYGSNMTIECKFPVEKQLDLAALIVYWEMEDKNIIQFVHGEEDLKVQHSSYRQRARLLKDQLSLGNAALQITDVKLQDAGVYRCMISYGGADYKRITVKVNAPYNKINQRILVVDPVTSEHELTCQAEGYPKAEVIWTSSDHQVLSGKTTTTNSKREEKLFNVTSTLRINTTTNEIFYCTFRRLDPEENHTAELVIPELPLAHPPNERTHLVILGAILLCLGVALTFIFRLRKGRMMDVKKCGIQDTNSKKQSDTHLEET
The target of data set [15] is T1, Programmed cell death protein 1/Programmed cell death 1 ligand 1 (Homo sapiens). The data set can be described thus: Inhibition of PD-1/PD-L1 interaction in human Jurkat cells cocultured with CHO cells expressing TCRAct assessed as activation of effector Jurkat cells incubated for 6 hrs by luciferase reporter gene based immune checkpoint blockade cell-based assay. The essentials: as §3

The target is the same in data set [16]. The data set can be described thus: Inhibition of PD-1/PD-L1 interaction in human PBMCs cocultured with CHO cells expressing PD-L1/TCRAct assessed as increase in TNFalpha expression at 0.1 to 2.5 uM incubated for 48 hrs by TCA. The data set is classed as cell-based. Particulars: PBMC, dose 0.1-2.5 µM. The essentials: as §1

Calls of active or inactive are those of the source. The rule behind the calls is not given here.

Sequence of Programmed cell death 1 ligand 1 (Mus musculus) (Q9EP73 whole entry): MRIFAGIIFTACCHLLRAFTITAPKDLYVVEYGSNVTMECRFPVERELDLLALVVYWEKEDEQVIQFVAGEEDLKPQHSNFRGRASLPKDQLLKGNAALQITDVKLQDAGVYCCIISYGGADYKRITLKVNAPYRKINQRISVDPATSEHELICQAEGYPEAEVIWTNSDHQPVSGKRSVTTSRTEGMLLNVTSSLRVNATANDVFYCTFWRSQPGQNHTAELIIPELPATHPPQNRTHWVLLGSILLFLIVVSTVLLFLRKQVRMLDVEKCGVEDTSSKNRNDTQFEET

For the compound `COc1cc(-c2cccc(-c3ccc4c(c3)OCCO4)c2Cl)ccc1CNC(CO)(CO)CO`, the inhibition result in [1], in [2], in data set [4], in [5], in [6] and in data set [7] was “Active” each time. In addition, the inhibition result in data set [8], in data set [9], in data set [10], in data set [11], in data set [13] and in data set [16] was “Active” each time. For the same compound, the outcome in data set [3] was inactive. In data set [12], the Activity result is given as “Non-Toxic”. Also, in data set [14], the outcome was Active. The inhibition entry in data set [15] is “inactive”.
In the case of `COc1cc(-c2cccc(-c3ccc4c(c3)OCCO4)c2Cl)ccc1CNCCNC(=O)CN`, the inhibition result in data set [10] was “Active”. The Activity result in [12] is reported as “Non-Toxic”. Also, in data set [15], the inhibition result was “inactive”.
For the compound `CC(=O)NCCNCc1ccc(-c2cccc(-c3ccc4c(c3)OCCO4)c2Cl)cc1OCC#N`, in data set [14], the outcome was Active.
Regarding `COc1cc(-c2cccc(-c3ccc4c(c3)OCCO4)c2Cl)ccc1CNCCNC(C)=O`, in data set [10], the inhibition result is “Active”. Besides, the Activity entry in [12] is listed as “Non-Toxic”. The outcome in [14] was Active. Moreover, the inhibition result in data set [15] is “inactive”.
In the case of `COc1cc(-c2cccc(-c3ccc4c(c3)OCCO4)c2Cl)ccc1CNCCNC(N)=O`, the inhibition result in data set [4], in [5], in [7], in [13] and in data set [15] was “inactive” throughout. The inhibition entry in [6], in data set [10] and in data set [11] was “Active” each time. Moreover, the Activity entry in [12] was “Non-Toxic”.
Regarding `COc1cc(-c2cccc(-c3ccc4c(c3)OCCO4)c2Cl)ccc1CNC(CO)CO`, the inhibition entry in [10] is “Active”. In addition, the Activity entry in data set [12] is “Non-Toxic”. In [15], the inhibition result was “inactive”.
In the case of `COc1cc(-c2cccc(-c3ccc4c(c3)OCCO4)c2Cl)ccc1CNCCNS(C)(=O)=O`, in data set [10], the inhibition entry is “Active”. Besides, the Activity entry in data set [12] was “Non-Toxic”. In data set [15], the inhibition entry was “inactive”.
